Experimental data from ChEMBL document CHEMBL1122627, “Synthesis of certain hydroxy analogues of the antimalarial drug primaquine and their in vitro methemoglobin-producing and glutathione-depleting activity in human erythrocytes” (1984).
Values joined by “and” are separate entries in the source; they are usually repeats but may differ in a detail not shown here. Identical values can stand only once.

What was measured:
Assay type in all cases: functional
Homo sapiens [1] = species: Homo sapiens; experiment: In vitro methemoglobin (metHb) forming activity in Glucose-6-phosphate dehydrogenase- (G6PD-) deficient human erythrocytes at 0.05 mM
Procedure, shortened: (§1)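 Blood (30–40 mL) from normal or G6PD-deficient human volunteers, anticoagulated with sodium edetate. Washed erythrocytes suspended to 50% in buffered dextrose saline, incubated with each compound at 37 °C for 2 h. Reaction stopped on ice for 5 min. Cells spun at 1500g for 10 min at 5 °C, washed twice in ice-cold buffered saline dextrose, resuspended to 50%.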

Homo sapiens [2] = species: Homo sapiens; experiment: In vitro decreasing the GSH content in normal in human erythrocytes at 0.05 mM; procedure, shortened: as §1
Homo sapiens [3] = species: Homo sapiens; experiment: In vitro methemoglobin (metHb) forming activity in normal human erythrocytes.; procedure, shortened: as §1
Homo sapiens [4] = species: Homo sapiens; experiment: In vitro methemoglobin (metHb) forming activity in normal human erythrocytes at 0.05 mM; procedure, shortened: as §1
Homo sapiens [5] = species: Homo sapiens; experiment: In vitro decreasing the GSH content in normal in human erythrocytes at 0.01 mM; procedure, shortened: as §1

Row | SMILES | Methemoglobin (Homo sapiens [1]) | GSH level (Homo sapiens [2]) | Methemoglobin (Homo sapiens [3]) [%] | Methemoglobin (Homo sapiens [4]) [%] | GSH level (mg) (Homo sapiens [5])
1 | CC(CCCN)Nc1cc(O)cc2cccnc12 (stereo unspecified) | 1.7% and 1.2% | 63.4% and 44.8% | 1.1 | 1.1 | 63.8% and 45.8%
2 | COc1cc(N)c2ncccc2c1O | 43.8% and 22.3% |  |  | 34.2 | 
3 | Nc1cc(O)c(O)c2cccnc12 [5,6-DIHYDROXY-8-AMINOQUINOLINE] |  |  | 4.8 | 22.3 | 
4 | CC(CCCN)Nc1cc(O)c(O)c2cccnc12 (stereo unspecified) [5-HYDROXYDESMETHYLPRIMAQUINE] |  |  | 4.2 | 16.3 | 
5 | COc1cc(NC(C)CCCN)c2ncccc2c1O (stereo unspecified) [5-HYDROXYPRIMAQUINE] |  |  | 3.4 | 12.8 | 
6 | COc1cc(NC(C)CCCN)c2ncccc2c1 (stereo unspecified) [PRIMAQUINE] | 1.3% | 60% and 47.4% |  | 1 | 
